# Experimental data taken from PubChem BioAssay AID504649 (Molecular Libraries Program, Specialized Chemistry Center, …, 2011).
# Active and inactive are the calls of the source.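 Rule for the calls: active = half-maximal inhibitory concentration IC50 of 10 µM or lower; inactive = the rest.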
# Molecular target: Transitional endoplasmic reticulum ATPase (Homo sapiens) (UniProt P55072)
# Experiment: p97-dependent UbG76V-GFP degradation inhibitors in cells, SAR follow-up, imaging, HeLa, round 3 (AID 504649)
# Conditions: not given
# Procedure, shortened: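 Material: UbG76V-GFP reporter HeLa cells | Timing: MG132 pre-treatment 1 h, GFP imaging 70–170 min into chase | Detection: Imaged GFP fluorescence intensity, ~500 cells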
# Sequence of Transitional endoplasmic reticulum ATPase (Homo sapiens) (P55072 whole entry, looked up): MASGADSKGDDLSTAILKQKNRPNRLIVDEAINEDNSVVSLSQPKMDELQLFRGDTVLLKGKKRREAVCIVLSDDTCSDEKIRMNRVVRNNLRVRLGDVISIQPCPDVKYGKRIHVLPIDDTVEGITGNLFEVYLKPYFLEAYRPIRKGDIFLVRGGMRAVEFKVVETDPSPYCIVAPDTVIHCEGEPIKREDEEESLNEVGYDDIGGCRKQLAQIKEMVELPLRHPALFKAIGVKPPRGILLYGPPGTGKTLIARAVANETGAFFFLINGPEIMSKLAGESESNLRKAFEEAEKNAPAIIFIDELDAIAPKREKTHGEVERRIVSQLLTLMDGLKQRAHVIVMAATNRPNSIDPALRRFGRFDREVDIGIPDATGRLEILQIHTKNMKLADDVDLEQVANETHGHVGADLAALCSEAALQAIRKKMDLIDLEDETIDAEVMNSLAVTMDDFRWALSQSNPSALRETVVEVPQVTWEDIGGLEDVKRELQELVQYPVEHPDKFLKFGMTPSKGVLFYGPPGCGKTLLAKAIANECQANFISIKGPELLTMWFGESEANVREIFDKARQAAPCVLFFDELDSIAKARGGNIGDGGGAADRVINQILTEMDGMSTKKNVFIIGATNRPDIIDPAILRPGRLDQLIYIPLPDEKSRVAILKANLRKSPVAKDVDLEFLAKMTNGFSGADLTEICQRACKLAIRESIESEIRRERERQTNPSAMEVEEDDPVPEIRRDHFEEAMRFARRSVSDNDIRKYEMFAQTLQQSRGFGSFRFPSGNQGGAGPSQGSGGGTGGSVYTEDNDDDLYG
row,IC50,Compound
1,inactive,Clc1ccccc1-c1nc(N2CCCc3ccccc32)c2ccccc2n1
2,5 µM,COc1cccc2c(NCc3ccccc3)nc(-n3c(=O)oc4ccccc43)nc12
3,7.7 µM,Oc1cccc2c(NCc3ccccc3)nc(N3CCOc4ccccc43)nc12
4,8.1 µM,c1ccc2c(c1)OCCN2c1nc(N2CCOc3ccccc32)c2ccccc2n1
5,inactive,COc1cccc2c(NCc3cccc(N(C)C)c3)nc(N3CCOc4ccccc43)nc12
6,> 20 µM (inactive),COc1cccc2c(NCc3ccccc3)nc(N3CCN(C(C)=O)CC3)nc12
7,1.8 µM,COc1cccc2c(NCc3ccccc3)nc(NCc3cccs3)nc12
8,3.7 µM,COc1cccc2c(NCc3ccccc3)nc(N3CCNc4ccccc43)nc12
9,inactive,COc1cccc2c(NCc3ccccc3)nc(NCc3cncs3)nc12
10,> 20 µM (inactive),COc1cccc2c(NCc3cncs3)nc(N3CCOc4ccccc43)nc12
11,5 µM,c1ccc(CNc2nc(N3CCOc4ccccc43)nc3c(-c4ccccc4)cccc23)cc1
12,7.8 µM,COc1cccc2c(NCc3ccccc3)nc(N3CCN(C)c4ccccc43)nc12
13,2.9 µM,Nc1nc2ccccc2n1-c1nc(NCc2ccccc2)c2ccccc2n1
14,3.5 µM,c1ccc(CNc2nc(N3CCOc4ccccc43)nc3c2CCCC3)cc1
15,3 µM,COc1cccc2c(NCc3cccs3)nc(N3CCOc4ccccc43)nc12
16,7 µM,c1ccc(CNc2nc(N3CCc4ccccc4C3)nc3ccccc23)cc1
17,5.3 µM,CCN(CC)CCOc1cccc2c(NCc3ccccc3)nc(N3CCOc4ccccc43)nc12
18,3.8 µM,OCCOc1cccc2c(NCc3ccccc3)nc(N3CCOc4ccccc43)nc12
19,0.9 µM,COc1cccc2c(NCc3ccccc3)nc(-n3c(N)nc4ccccc43)nc12
20,> 20 µM (inactive),COc1cccc2c(NCc3ccccc3)nc(N(C)Cc3ccccc3)nc12
21,3.3 µM,COc1cccc2c(NCc3ccccc3)nc(N3CCOc4ccccc43)nc12
22,8 µM,COc1cccc2c(NCc3ccccc3)nc(N3CCN(C(C)=O)c4ccccc43)nc12
23,2.6 µM,COc1cccc2c(NCc3ccccc3)nc(-n3c(N)nc4c(C)cccc43)nc12
24,inactive,COc1cccc2c(NCc3ccccc3)nc(Nc3nc4ccccc4s3)nc12
25,7.7 µM,N#CCOc1cccc2c(NCc3ccccc3)nc(N3CCOc4ccccc43)nc12
26,2.1 µM,COc1cccc2c(NCc3ccccc3)nc(NC(C)c3ccccc3)nc12 (stereo not given)

row,IC50,Compound
1,1.8 µM,Nc1nc2ccccc2n1-c1nc2c(c(NCc3ccccc3)n1)CCCC2
2,4.5 µM,COc1cccc2c(NCc3ccccc3N(C)C)nc(N3CCOc4ccccc43)nc12
3,2.5 µM,COc1cccc2c(NCc3ccccc3)nc(-n3c(N)nc4cc(C)ccc43)nc12
4,7.8 µM,COc1cccc2c(NCc3ccccc3)nc(Nc3nc4ccccc4n3C)nc12
5,inactive,COc1cccc2c(NCc3ccccn3)nc(N3CCNc4ccccc43)nc12
6,6.4 µM,c1ccc(CNc2nc(N3CCOc4ccccc43)nc3ccsc23)cc1
7,9 µM,COc1ccc(-c2cccc3c(NCc4ccccc4)nc(N4CCOc5ccccc54)nc23)cc1
8,4.8 µM,COc1cccc2c(NCc3ccccc3)nc(Nc3cccc(F)c3)nc12
9,inactive,Cc1nc(N2CCOc3ccccc32)nc(NCc2ccccc2)c1C
10,> 20 µM (inactive),COc1cccc2c(NCc3ccccc3)nc(-n3c(N)nc4cc(Cl)c(Cl)cc43)nc12
11,7.1 µM,COc1cccc2c(NCc3ccccc3)nc(Nc3cc(C)cc(F)c3)nc12
12,4.2 µM,COc1cccc2c(NCc3ccccc3)nc(NCC3CCCCC3)nc12
13,2.8 µM,COc1cccc2c(NCc3ccccc3)nc(Nc3ccccc3O)nc12
14,0.96 µM,COc1ccc2c(c1)nc(N)n2-c1nc(NCc2ccccc2)c2cccc(OC)c2n1
15,inactive,Nc1nc2ccccc2n1-c1nccc(NCc2ccccc2)n1
16,6 µM,COc1cccc2c(NCc3ccccc3O)nc(N3CCOc4ccccc43)nc12
17,6.5 µM,COCCOc1cccc2c(NCc3ccccc3)nc(N3CCOc4ccccc43)nc12
18,8.2 µM,COc1cccc2c(NCC3CCCCC3)nc(N3CCOc4ccccc43)nc12
19,inactive,COc1cccc2c(NCc3ccccn3)nc(N3CCOc4ccccc43)nc12
20,inactive,CC(C)Nc1nc(Nc2cccc(Cl)c2)nc2ccccc12
21,9.2 µM,CN(c1ccccc1)c1nc(NCc2ccccc2)c2ccccc2n1
22,5.4 µM,COc1cccc2c(NCc3ccccc3)nc(-n3c(N)nc4c(F)cccc43)nc12
23,3.7 µM,COc1cccc2c(NCc3ccc(F)cc3)nc(N3CCOc4ccccc43)nc12
24,6.8 µM,COc1cccc2c(NCc3ccccc3)nc(-n3c(N)nc4cc(F)ccc43)nc12
25,5.4 µM,COc1cccc2c(NCc3ccccc3)nc(Nc3cccc(Cl)c3)nc12
26,7.3 µM,COc1cccc2c(NCc3ccc(O)cc3)nc(N3CCOc4ccccc43)nc12

# Same assay, conditions: at 20 µM (top of the series)
row,inhibition,Compound
1,inactive,COc1cccc2c(NCc3ccccc3)nc(-n3c(N)nc4cc(C)c(C)cc43)nc12
2,inactive,COc1cccc2c(NCc3ccccc3)nc(NC(N)=O)nc12
3,inactive,COc1cccc2c(NCc3ccccc3)nc(-n3cnc4ccccc43)nc12
